We go through one compound from PMC4371900 (International Journal of Nanomedicine, 2015).

In series [1] the test system is genotype 1b Con1 HCV sub-genomic replicon (Huh 5-2 cells). The experiment in a line: Antiviral assay with Huh 5-2 cells. The format is cell-based, hepatitis C virus.
A further series can be described thus: Cytostatic assay. The format is cell-based. As to conditions: human, Huh 5-2 cells. The method, boiled down:
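Huh 7 cells carrying subgenomic HCV replicon (Huh 5-2) were seeded at 5·10^3 cells/well in complete DMEM with G418. After 24 h, serial dilutions of test compound (free or γ-CD complex) were added in complete DMEM without G418. Cells proliferated 3 days at 37°C. Cell number was read by CellTiter 96 AQueous One.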

For orientation: viability means a read-out of living cells in per cent, often relative to untreated cells. Low values mean a greater loss of cells, high ones better survival. In the case of `OC[C@H]1O[C@@H]2O[C@H]3[C@H](O)[C@@H](O)[C@@H](O[C@H]4[C@H](O)[C@@H](O)[C@@H](O[C@H]5[C@H](O)[C@@H](O)[C@@H](O[C@H]6[C@H](O)[C@@H](O)[C@@H](O[C@H]7[C@H](O)[C@@H](O)[C@@H](O[C@H]8[C@H](O)[C@@H](O)[C@@H](O[C@H]9[C@H](O)[C@@H](O)[C@@H](O[C@H]1[C@H](O)[C@H]2O)O[C@@H]9CO)O[C@@H]8CO)O[C@@H]7CO)O[C@@H]6CO)O[C@@H]5CO)O[C@@H]4CO)O[C@@H]3CO` [γ-CD, γ-cyclodextrin], the luminescence in series [1] (control tests with compound-free γ-CD (data not shown)) worked out at 100%. Moreover, the “antiviral activity in cell assays” value in series [1] (delivered alone, free in solution) is “did not show antiviral activity”. In addition, the viability at 3 days in “Cytostatic assay” came to 100%.
